Assay results: ChEMBL document CHEMBL1142768, “2-(2-Furanyl)-7-phenyl[1,2,4]triazolo[1,5-c]pyrimidin-5-amine analogs as adenosine A2A antagonists: the successful reduction of hERG activity. Part 2” (Bioorg Med Chem Lett, 2005); call rule not given here

Columns and labels:
hERG (KCNH2) = hERG (KCNH2) (Homo sapiens, UniProt Q12809); assay: Percent inhibition of hERG by rubidium efflux FLIPR assay at concentration of 5 ug/mL; format: toxicity
[1] = Inhibitory constant against Adenosine A2A receptor using [3H]SCH-58261 as radio ligand; design: species or system Homo sapiens
Summary of the method: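 Radioligand binding at the adenosine A2A receptor, run in duplicate; Ki reported as the mean of the duplicates.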

Rattus norvegicus [2] = assay: Percent reduction of cataleptic effect in rat upon dosing at 3 mg/kg; 23/47; format: functional; design: scale not given: the % may be the effect or the level left
Rattus norvegicus [3] = assay: Percent reduction of cataleptic effect in rat upon dosing at 3 mg/kg; 55/40; format: functional; design: scale not given: the % may be the effect or the level left
Rattus norvegicus [4] = assay: Percent reduction of cataleptic effect in rat upon dosing at 3 mg/kg; 34/43; format: functional; design: scale not given: the % may be the effect or the level left
Rattus norvegicus [5] = assay: Percent reduction of cataleptic effect in rat upon dosing at 3 mg/kg; 23/32; format: functional; design: scale not given: the % may be the effect or the level left
Rattus norvegicus [6] = assay: Percent reduction of cataleptic effect in rat upon dosing at 3 mg/kg; 45/20; format: functional; design: scale not given: the % may be the effect or the level left
Rattus norvegicus [7] = assay: Percent reduction of cataleptic effect in rat upon dosing at 3 mg/kg; 28/0; format: functional; design: scale not given: the % may be the effect or the level left
Rattus norvegicus [8] = assay: Percent reduction of cataleptic effect in rat upon dosing at 3 mg/kg; 36/59; format: functional; design: scale not given: the % may be the effect or the level left
Rattus norvegicus [9] = assay: Percent reduction of cataleptic effect in rat upon dosing at 3 mg/kg; 19/46; format: functional; design: scale not given: the % may be the effect or the level left
Rattus norvegicus [10] = assay: Percent reduction of cataleptic effect in rat upon dosing at 3 mg/kg; 10/12; format: functional; design: scale not given: the % may be the effect or the level left
Rattus norvegicus [11] = assay: Percent reduction of cataleptic effect in rat upon dosing at 3 mg/kg; 0/23; format: functional; design: scale not given: the % may be the effect or the level left
Rattus norvegicus [12] = assay: Percent reduction of cataleptic effect in rat upon dosing at 3 mg/kg; 13/13; format: functional; design: scale not given: the % may be the effect or the level left

Sequence of hERG (KCNH2) (Q12809 whole entry): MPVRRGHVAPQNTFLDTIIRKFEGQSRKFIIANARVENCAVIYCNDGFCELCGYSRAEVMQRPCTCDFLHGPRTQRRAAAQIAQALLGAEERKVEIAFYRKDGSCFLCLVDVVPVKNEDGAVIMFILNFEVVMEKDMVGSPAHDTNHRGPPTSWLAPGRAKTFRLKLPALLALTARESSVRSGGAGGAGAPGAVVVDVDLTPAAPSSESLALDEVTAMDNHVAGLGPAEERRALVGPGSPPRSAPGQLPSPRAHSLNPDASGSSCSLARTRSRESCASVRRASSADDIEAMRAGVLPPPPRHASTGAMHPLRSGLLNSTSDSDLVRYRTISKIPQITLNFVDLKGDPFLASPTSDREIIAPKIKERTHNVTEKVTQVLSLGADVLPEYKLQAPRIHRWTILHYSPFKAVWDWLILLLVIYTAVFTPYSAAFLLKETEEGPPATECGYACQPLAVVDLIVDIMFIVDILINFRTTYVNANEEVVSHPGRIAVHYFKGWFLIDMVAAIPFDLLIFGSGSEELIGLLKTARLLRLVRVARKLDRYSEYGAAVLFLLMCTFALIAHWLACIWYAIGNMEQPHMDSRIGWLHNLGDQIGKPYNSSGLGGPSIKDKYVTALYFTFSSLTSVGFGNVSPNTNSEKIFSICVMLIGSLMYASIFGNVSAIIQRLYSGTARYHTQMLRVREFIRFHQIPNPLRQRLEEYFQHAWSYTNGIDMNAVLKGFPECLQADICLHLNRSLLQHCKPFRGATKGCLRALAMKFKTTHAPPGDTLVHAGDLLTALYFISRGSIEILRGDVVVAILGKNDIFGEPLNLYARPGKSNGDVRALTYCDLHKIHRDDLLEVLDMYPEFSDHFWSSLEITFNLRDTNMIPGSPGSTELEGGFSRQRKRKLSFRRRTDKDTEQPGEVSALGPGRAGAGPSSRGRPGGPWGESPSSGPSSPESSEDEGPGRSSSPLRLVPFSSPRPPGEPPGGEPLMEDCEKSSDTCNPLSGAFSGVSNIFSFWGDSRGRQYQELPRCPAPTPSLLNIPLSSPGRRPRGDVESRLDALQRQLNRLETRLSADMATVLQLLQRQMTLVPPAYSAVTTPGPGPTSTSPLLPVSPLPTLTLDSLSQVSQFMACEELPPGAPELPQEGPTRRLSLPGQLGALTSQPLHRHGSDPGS

| SMILES | inhibition at 5 ug/mL (hERG (KCNH2)) | Ki [1] | further results |
| --- | --- | --- | --- |
| Nc1nc(-c2cccc(N3CCN(C(=O)CN4CCOCC4)CC3)c2)cc2nc(-c3ccco3)nn12 | 5% | 0.5 nM | Activity (Rattus norvegicus [2]): 47% |
| COCCOc1cccc(N2CCN(Cc3cccc(-c4cc5nc(-c6ccco6)nn5c(N)n4)c3)CC2)c1 | 68% | – | – |
| COCCOc1ccc(N2CCN(c3cccc(-c4cc5nc(-c6ccco6)nn5c(N)n4)c3)CC2)cc1 | -4% (not active) | 1 nM | Activity (Rattus norvegicus [3]): 55% |
| CCCCOC(=O)N1CCN(c2cccc(-c3cc4nc(-c5ccco5)nn4c(N)n3)c2)CC1 | -3% (not active) | 0.5 nM | Activity (Rattus norvegicus [4]): 43% |
| Nc1nc(-c2cccc(N3CCN(CCN4CCOCC4)CC3)c2)cc2nc(-c3ccco3)nn12 | 13% | 1.3 nM | Activity (Rattus norvegicus [5]): 32% |
| Nc1nc(-c2cccc(N3CCC4(CC3)OCCO4)c2)cc2nc(-c3ccco3)nn12 | 8% | 0.4 nM | Activity (Rattus norvegicus [6]): 45% |
| CC1CN(CC(=O)N2CCN(c3cccc(-c4cc5nc(-c6ccco6)nn5c(N)n4)c3)CC2)CCO1 (stereo not drawn) | -3% (not active) | 0.8 nM | Activity (Rattus norvegicus [7]): 28% |
| Nc1nc(-c2cccc(N3CCNCC3)c2)cc2nc(-c3ccco3)nn12 | – | 5.7 nM | – |
| Nc1nc(-c2cccc(N3CCC(=O)CC3)c2)cc2nc(-c3ccco3)nn12 | – | 1.3 nM | – |
| Nc1nc(-c2cccc(CO)c2)cc2nc(-c3ccco3)nn12 | 15% | – | – |
| Nc1nc(-c2cccc(N3CCC(N4CCOCC4)CC3)c2)cc2nc(-c3ccco3)nn12 | 1% | 0.8 nM | Activity (Rattus norvegicus [8]): 59% |
| COCCOc1cccc(N2CCN(c3cccc(-c4cc5nc(-c6ccco6)nn5c(N)n4)c3)CC2)c1 | 3% | 2.3 nM | Activity (Rattus norvegicus [9]): 46% |
| CC(C)(C)CNC1CCN(c2cccc(-c3cc4nc(-c5ccco5)nn4c(N)n3)c2)CC1 | 9% | 18 nM | Activity (Rattus norvegicus [10]): 12% |
| CC(C)OC(=O)N1CCN(c2cccc(-c3cc4nc(-c5ccco5)nn4c(N)n3)c2)CC1 | 8% | 1 nM | Activity (Rattus norvegicus [11]): 23% |
| COCCOc1ccc(N2CCN(Cc3cccc(-c4cc5nc(-c6ccco6)nn5c(N)n4)c3)CC2)cc1 | 81% | – | – |
| CC(C)S(=O)(=O)N1CCN(c2cccc(-c3cc4nc(-c5ccco5)nn4c(N)n3)c2)CC1 | 10% | 0.5 nM | Activity (Rattus norvegicus [12]): 13% |
